CHO parental Ca = ATP-evoked calcium signal inhibitors, parental CHO, primary screen, counter-screen for OX1R antagonist project, cell-based, fluorescence, Fluo-8 calcium dye. parental CHO-K1, ATP-induced calcium, Fluo-8 fluorescence. inhibition, % at 5.6 µM. hit rate 0.63% among 330,000;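 active = inhibition above that plate's mean sample inhibition plus 3 SD, cut at about 26% in these data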;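 note: 0% = ATP-challenged DMSO wells and 100% = DMSO wells without ATP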
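material = parental CHO cells | also added = ATP as calcium-mobilizing challenge | dosing = single point at 5.6 µM | detection = intracellular calcium via Fluo-8 no-wash fluorescent dye | read-out = % inhibition | benchmarks = low control ATP plus DMSO, high control DMSO only | repeats = one well per compound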
TRPN1 ag = zebrafish TRPN1 channel agonists, primary screen, cell-based, HEK293, calcium fluorescence; transient receptor potential cation channel N1 (TRPN1/NompC), Danio rerio; HEK293 zebrafish TRPN1-YFP, Fluo-8 calcium fluorescence; 100% = response to 87 µM carbachol; activation, % at 3 µM; hit rate 0.18% among 220,000; AID 1424, 2008;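 active = activation above its plate's cutoff, the mean activation of test wells on that plate plus 3 SD, cut at about 19% in these data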;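 note: 0% = DMSO alone and 100% = 87 µM carbachol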
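Material – zebrafish TRPN1-YFP in HEK293 cells · Doses – 3 µM single point · Schedule – dye 1 h 37 °C plus 30 min RT · Signal – Fluo-8 calcium fluorescence, excitation 470-495 nm, emission 515-575 nm · Read-out – % activation versus carbachol response · Control set – carbachol high, DMSO low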
TRPML3 ag = human TRPML3 channel agonists, primary screen, cell-based, HEK293 TRPML3-YFP, Fluo-8 calcium fluorescence, 3 µM. AID 1448, 2008. hit rate 0.29% among 220,000. Mucolipin-3 (Homo sapiens), Q8TDD5. 100% = the carbachol control signal. activation, % at 3 µM;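 active = activation above its plate's cutoff, the mean activation of the plate's test wells plus 3 SD, cut at about 12% in these data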;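 note: 0% = DMSO only wells and 100% = carbachol wells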
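Test system: HEK293 cells stably carrying human TRPML3-YFP; Doses: single dose, 3 µM final nominal compound, 0.3% DMSO final; Schedule: dye loading 1 h 37 °C then 30 min ambient, 125 s read; Technique: Fluo-8 calcium fluorescence; Benchmarks: high control carbachol 87 µM, low control DMSO.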
OX1R antag-1 = OX1R (HCRTR1) antagonists, primary screen, fluorescence, CHO/OX1R cells, Fluo-8 calcium, orexin A. Fluo-8 calcium fluorescence. inhibition, % at 5 µM. hit rate 0.43% among 330,000. AID 434989, 2010;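 active = inhibition above its plate's threshold, mean inhibition of all tested compounds on the plate plus 3 SD, cut at about 37% in these data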;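 note: 0% = orexin A challenge wells and 100% = SB-334867-A antagonist wells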
Target sequence (O43613 whole entry, looked up): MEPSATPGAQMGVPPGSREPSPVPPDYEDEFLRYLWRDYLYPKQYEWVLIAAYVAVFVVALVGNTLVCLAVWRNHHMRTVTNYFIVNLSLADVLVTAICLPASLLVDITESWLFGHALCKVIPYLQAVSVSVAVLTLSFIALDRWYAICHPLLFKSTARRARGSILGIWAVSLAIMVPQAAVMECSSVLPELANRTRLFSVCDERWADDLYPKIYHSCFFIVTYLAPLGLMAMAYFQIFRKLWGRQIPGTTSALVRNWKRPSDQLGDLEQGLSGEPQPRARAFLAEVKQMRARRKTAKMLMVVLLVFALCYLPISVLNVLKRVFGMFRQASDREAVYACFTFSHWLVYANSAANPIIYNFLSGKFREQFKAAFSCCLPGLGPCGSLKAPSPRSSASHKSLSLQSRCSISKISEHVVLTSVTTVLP
OX1R antag-2 = antagonists of human orexin 1 receptor (OX1R). inhibition, % at 6.6 µM. OX1R-expressing cells, FRET antagonist read-out. Orexin/Hypocretin receptor type 1 (Homo sapiens), O43613. hit rate 1.8% among 330,000; in the data active = inhibition mostly above about 38%, no sharp cut-off; inactive = mostly below about 40%;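 note: 0% = agonist challenge alone and 100% = reference antagonist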
OX1R HTRF conf = OX1R (HCRTR1) antagonists, confirmation, cell-based, HTRF | shares compounds with OX1R antag-2 | OX1R-expressing cells, HTRF antagonist assay | inhibition, % at 6.6 µM | hit rate 49% among 1,800; in the data active = inhibition above about 55%;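 note: CHO cells expressing OX1R stimulated with orexin A at about EC80; 0% = agonist challenge alone and 100% = reference antagonist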
CHO-K1 HTRF = signal inhibition in parental CHO-K1 cells, counter-screen for OX1R antagonist project, cell-based, HTRF | shares compounds with OX1R antag-2 | HTRF counterscreen | inhibition, % at 6.6 µM | hit rate 48% among 1,800; in the data active = inhibition above about 17%;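 note: 0% = agonist challenge with vehicle and 100% = vehicle alone without agonist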
Starred values were filed as active, the others as inactive; / = no result shown. The list is not random: actives were taken first. Their share in the collection is about 2.5%.

SMILES	CHO parental Ca	TRPN1 ag	TRPML3 ag	OX1R antag-1	OX1R antag-2	OX1R HTRF conf	CHO-K1 HTRF
COCCN(C(=O)c1snc(C(N)=O)c1N)C(C(=O)NC1CCCCC1)c1ccc(OC)c(OC)c1 (stereo not given)	-9	/	/	-14	9	/	/
O=[N+]([O-])c1cccc2c(N3CCCC3)ccnc12	-5	3	2	3	132*	61*	101*
CC(C)Cn1[nH]c2c3c(ccc2c1=O)C(=O)c1ccccc1C3=O	-25	1	1	-23	135*	37	33*
CC(C)(C)c1ccc(S(=O)(=O)/N=C2\C=C(NS(=O)(=O)c3ccccc3)C(=O)c3ccccc32)cc1	-34	/	/	-18	88*	47	4
CCOC(=O)c1nn(-c2ccccc2)c(=O)c2c(NC(C)=O)scc12	4	1	1	-5	11	/	/
CCOn1c(=O)c(-c2ccc(OC)c(OC)c2)[n+]([O-])c2ccccc21	4	0	0	3	103*	40	37*
COc1ccc(C(=O)NC2CCCc3ccccc32)c(OC)c1OC (stereo not given)	-9	/	/	-12	12	/	/
O=C(NNc1c2ccccc2nc2ccccc12)c1ccccc1O	4	-2	-1	1	84*	61*	1
CC(C)(C)CC(=O)N[C@@H](Cc1ccccc1)c1nc2ccccc2[nH]1	-21	/	/	-32	5	/	/
CCN(CC)S(=O)(=O)c1ccc(OC)c(NC(=O)/C=C/c2ccco2)c1	-3	-1	0	-15	5	/	/
O=C(CCN1C(=O)c2cccc3cccc(c23)C1=O)NC1CCS(=O)(=O)C1 (stereo not given)	-17	1	0	3	79*	36	54*
CC(=O)N1CC(=O)N=C1SCC(=O)Nc1nc(C)c(-c2ccccc2)s1	-19	0	0	-2	24	/	/
Cc1ccc(NC(=O)c2noc(C(C)C)c2[N+](=O)[O-])cc1	-3	-1	0	0	16	/	/
CCN1CCN(C2=C(NS(=O)(=O)c3ccc(Br)cc3)C(=O)c3ccccc3C2=O)CC1	-8	/	/	-25	95*	70*	88*
CCOc1cc(C(=S)N2CCOCC2)ccc1OS(=O)(=O)c1ccc(C)cc1	-7	/	/	-27	21	/	/
CCN(CC)CCN(C(=O)c1ccc(CN2CCCCC2)o1)C(C(=O)NC1CCCCC1)c1ccc(F)cc1 (stereo not given)	-7	3	1	-24	-7	/	/
O=C1CCC(C(=O)NCCN2C(=O)S/C(=C\c3cccnc3)C2=O)=NN1	11	1	1	-1	106*	44	59*
O=C(NCc1ccccc1)C1=C[C@H](c2ccc(C(F)(F)F)cc2)C[C@H](OCc2ccc(CO)cc2)O1	-18	1	0	-25	17	/	/
O=C(CCS(=O)(=O)c1cccc2nonc12)N1CCN(c2ccc(F)cc2)CC1	-3	4	1	-10	97*	27	24*
CC(=O)c1nnn(-c2cccc([N+](=O)[O-])c2)c1C	-3	-1	-1	-16	30	/	/
CC(C)[C@H](NC(=O)c1ccc(C(C)(C)C)cc1)C(=O)N1CCN(Cc2ccc3c(c2)OCO3)CC1	-24	/	/	26	25	/	/
Cc1ccc(S(=O)(=O)Nc2cccc(-c3ccc(N4CCCCCC4)nn3)c2)cc1	-5	/	/	-8	0	/	/
CCCc1nnc(NC(=O)Cn2c(=O)oc3ccccc32)s1	2	1	1	-16	-2	/	/
CC1CCC(NC(=O)C2CCN(C(=O)Nc3ccccc3)CC2)CC1 (stereo not given)	-16	/	/	4	11	/	/
CCOc1ccc(N=Nc2c(=O)[nH]n3c(C)cc(C)nc23)cc1	-2	1	0	-9	149*	64*	74*
SMILES	CHO parental Ca	TRPN1 ag	TRPML3 ag	OX1R antag-1	OX1R antag-2	OX1R HTRF conf	CHO-K1 HTRF
CCn1cnc2cc(NCc3ccc(N(C)C)cc3)ccc21	-13	1	1	-13	17	/	/
COc1cc(OC)cc(C(=O)Nc2ccc(-c3nc4ccccc4o3)cc2)c1	-14	0	1	12	86*	25	7
Cc1ccc(NC(=O)CSCC(=O)NCc2cccc(C(F)(F)F)c2)cc1	-21	/	/	-38	7	/	/
COC(=O)c1ccc(CSc2nc3ccccc3c(=O)n2CC(C)C)o1	-33	-1	0	-22	16	/	/
O=C(Nc1ccncc1)c1cn(-c2ccccc2)nc1-c1cccs1	9	1	1	-4	27	/	/
CCOC(=O)N1CCN(C(=O)C2CCN(C(=O)c3ccc(C(C)(C)C)cc3)CC2)CC1	-7	/	/	-12	17	/	/
Cc1cc(OC(C)C(=O)NNC(=O)Nc2ccc(F)cc2F)cc(C)c1Cl (stereo not given)	-11	/	/	-14	19	/	/
COc1ccc2nc(NC(=O)c3cccnc3SC)sc2c1	-11	1	0	12	88*	77*	10
Cc1c(Cl)cccc1NC(=O)c1cc(-c2ccccc2O)n[nH]1	4	1	1	7	81*	24	15
NC(=O)CC(NC(=O)c1ccccc1)c1ccc(NCc2ccccn2)c([N+](=O)[O-])c1 (stereo not given)	-12	/	/	-17	38	/	/
NC(=O)C1CCN(C2=C(NS(=O)(=O)c3ccccc3)C(=O)c3ccccc3C2=O)CC1	-6	1	1	-18	129*	59*	76*
O=C(Nc1ccc2nc(-c3cccs3)[nH]c2c1)c1cccs1	-4	0	0	10	93*	25	0
CC(=O)c1nnn(-c2ccc([N+](=O)[O-])cc2C)c1C	-16	1	0	-16	162*	27	40*
COC(=O)C1=C(C)N(C)C(=O)NC1c1cc2c(cc1[N+](=O)[O-])OCO2 (stereo not given)	-12	0	0	-5	91*	33	25*
Cc1cc[n+](-c2nc3ccccc3nc2C(=C=[N-])C#N)cc1	-6	0	1	0	121*	40	63*
CCCOc1nc2c(c(=O)n(C)c(=O)n2C)n1C	-7	2	1	-7	8	/	/
Cc1c(/C=C/C(=O)c2cccs2)cnn1C	-15	5	0	10	103*	62*	15
COCCNC(=S)N1CCN(c2nc(-c3ccc(F)cc3)cs2)CC1	-1	/	/	-10	-1	/	/

Screens from PubChem BioAssay.
